Results taken from ChEMBL document CHEMBL5649168, “Discovery of a selective catalytic p300/CBP inhibitor that targets lineage-specific tumours” (Nature, 2017).
The source made the active and inactive calls. The calls are words filed in the database; no cut-off is given here.

Tests used:
[1] = target: Tyrosine-protein kinase Fyn (Homo sapiens, UniProt P06241); assay: Inhibition of Fyn (unknown origin)
[2] = tested on: LuCaP-77 CR cell; conditions: Homo sapiens, dose 100.0 mg/kg, time 7.0 day
[3] = target: NT-3 growth factor receptor (Homo sapiens, UniProt Q16288); assay: Inhibition of TrkC (unknown origin)
[4] = tested on: THP-1; assay: Antiproliferative activity against human THP-1 cells assessed as inhibition of cell viability incubated for 3 to 5 days by Celltiter-Glo luminescent assay; format: functional, cell-based
[5] = tested on: Jurkat; assay: Antiproliferative activity against human Jurkat cells assessed as inhibition of cell viability incubated for 3 to 5 days by Celltiter-Glo luminescent assay; format: functional, cell-based
[6] = tested on: HCC1187; assay: Antiproliferative activity against human HCC1187 cells assessed as inhibition of cell viability incubated for 3 to 5 days by Celltiter-Glo luminescent assay; format: functional, cell-based
[7] = target: Calcium/calmodulin-dependent protein kinase type 1D (Homo sapiens, UniProt Q8IU85); assay: Inhibition of CAMK1D (unknown origin)
[8] = target: Serine/threonine-protein kinase TBK1 (Homo sapiens, UniProt Q9UHD2); assay: Inhibition of TBK1 (unknown origin)
[9] = tested on: WM 266-4; assay: Antiproliferative activity against human WM266-4 cells assessed as inhibition of cell viability incubated for 3 to 5 days by Celltiter-Glo luminescent assay; format: functional, cell-based
[10] = target: Ca2+ channel (L, dihydropyridine site) (Homo sapiens, UniProt O60840+Q01668+Q13698+Q13936); assay: Inhibition of Ca2+ channel (L, dihydropyridine site) (unknown origin) at 10 uM by radioligand binding assay relative to control; format: protein assay
[11] = target: Platelet-derived growth factor receptor alpha (Homo sapiens, UniProt P16234); assay: Inhibition of PDGFRalpha (unknown origin)
[12] = tested on: Malme-3M; assay: Antiproliferative activity against human Malme-3M cells assessed as inhibition of cell viability incubated for 3 to 5 days by Celltiter-Glo luminescent assay; format: functional, cell-based
[13] = tested on: SK-MEL-2; assay: Antiproliferative activity against human SK-MEL-2 cells assessed as inhibition of cell viability incubated for 3 to 5 days by Celltiter-Glo luminescent assay; format: functional, cell-based
[14] = target: Serine/threonine-protein kinase 33 (Homo sapiens, UniProt Q9BYT3); assay: Inhibition of STK33 (unknown origin)
[15] = Tmax in CB17 SCID mouse xenografted with LuCaP-77 CR cell at 200 mg/kg, ip administered for 7 days; format: ADME, organism-based; conditions: in vivo, time 7 day
[16] = target: Protein kinase C zeta type (Homo sapiens, UniProt Q05513); assay: Inhibition of PKCzeta (unknown origin)
[17] = tested on: NCI-H1836; assay: Antiproliferative activity against human NCI-H1836 cells assessed as inhibition of cell viability incubated for 3 to 5 days by Celltiter-Glo luminescent assay; format: functional, cell-based
[18] = target: Serine/threonine-protein kinase 16 (Homo sapiens, UniProt O75716); assay: Inhibition of STK16 (unknown origin)
Serine/threonine-protein kinase 16, sequence (O75716 whole entry): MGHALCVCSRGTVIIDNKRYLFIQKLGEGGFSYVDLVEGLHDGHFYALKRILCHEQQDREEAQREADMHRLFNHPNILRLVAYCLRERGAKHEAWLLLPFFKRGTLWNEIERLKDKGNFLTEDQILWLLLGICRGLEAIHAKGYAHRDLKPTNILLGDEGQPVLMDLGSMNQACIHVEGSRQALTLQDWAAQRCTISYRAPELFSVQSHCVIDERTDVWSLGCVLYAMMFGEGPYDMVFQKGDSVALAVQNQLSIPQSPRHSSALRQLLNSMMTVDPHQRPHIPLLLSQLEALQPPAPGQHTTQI

[19] = target: CREB-binding protein/Histone acetyltransferase p300 (Homo sapiens, UniProt Q09472+Q92793); assay: Inhibition of p300/CBP in human 22Rv1 cells assessed as reduction in H3K9Ac level incubated for 3 hrs by Hoechst 33342 staining based high content microscopy analysis; format: cell-based
CREB-binding protein/Histone acetyltransferase p300, sequence (Q09472 whole entry, looked up): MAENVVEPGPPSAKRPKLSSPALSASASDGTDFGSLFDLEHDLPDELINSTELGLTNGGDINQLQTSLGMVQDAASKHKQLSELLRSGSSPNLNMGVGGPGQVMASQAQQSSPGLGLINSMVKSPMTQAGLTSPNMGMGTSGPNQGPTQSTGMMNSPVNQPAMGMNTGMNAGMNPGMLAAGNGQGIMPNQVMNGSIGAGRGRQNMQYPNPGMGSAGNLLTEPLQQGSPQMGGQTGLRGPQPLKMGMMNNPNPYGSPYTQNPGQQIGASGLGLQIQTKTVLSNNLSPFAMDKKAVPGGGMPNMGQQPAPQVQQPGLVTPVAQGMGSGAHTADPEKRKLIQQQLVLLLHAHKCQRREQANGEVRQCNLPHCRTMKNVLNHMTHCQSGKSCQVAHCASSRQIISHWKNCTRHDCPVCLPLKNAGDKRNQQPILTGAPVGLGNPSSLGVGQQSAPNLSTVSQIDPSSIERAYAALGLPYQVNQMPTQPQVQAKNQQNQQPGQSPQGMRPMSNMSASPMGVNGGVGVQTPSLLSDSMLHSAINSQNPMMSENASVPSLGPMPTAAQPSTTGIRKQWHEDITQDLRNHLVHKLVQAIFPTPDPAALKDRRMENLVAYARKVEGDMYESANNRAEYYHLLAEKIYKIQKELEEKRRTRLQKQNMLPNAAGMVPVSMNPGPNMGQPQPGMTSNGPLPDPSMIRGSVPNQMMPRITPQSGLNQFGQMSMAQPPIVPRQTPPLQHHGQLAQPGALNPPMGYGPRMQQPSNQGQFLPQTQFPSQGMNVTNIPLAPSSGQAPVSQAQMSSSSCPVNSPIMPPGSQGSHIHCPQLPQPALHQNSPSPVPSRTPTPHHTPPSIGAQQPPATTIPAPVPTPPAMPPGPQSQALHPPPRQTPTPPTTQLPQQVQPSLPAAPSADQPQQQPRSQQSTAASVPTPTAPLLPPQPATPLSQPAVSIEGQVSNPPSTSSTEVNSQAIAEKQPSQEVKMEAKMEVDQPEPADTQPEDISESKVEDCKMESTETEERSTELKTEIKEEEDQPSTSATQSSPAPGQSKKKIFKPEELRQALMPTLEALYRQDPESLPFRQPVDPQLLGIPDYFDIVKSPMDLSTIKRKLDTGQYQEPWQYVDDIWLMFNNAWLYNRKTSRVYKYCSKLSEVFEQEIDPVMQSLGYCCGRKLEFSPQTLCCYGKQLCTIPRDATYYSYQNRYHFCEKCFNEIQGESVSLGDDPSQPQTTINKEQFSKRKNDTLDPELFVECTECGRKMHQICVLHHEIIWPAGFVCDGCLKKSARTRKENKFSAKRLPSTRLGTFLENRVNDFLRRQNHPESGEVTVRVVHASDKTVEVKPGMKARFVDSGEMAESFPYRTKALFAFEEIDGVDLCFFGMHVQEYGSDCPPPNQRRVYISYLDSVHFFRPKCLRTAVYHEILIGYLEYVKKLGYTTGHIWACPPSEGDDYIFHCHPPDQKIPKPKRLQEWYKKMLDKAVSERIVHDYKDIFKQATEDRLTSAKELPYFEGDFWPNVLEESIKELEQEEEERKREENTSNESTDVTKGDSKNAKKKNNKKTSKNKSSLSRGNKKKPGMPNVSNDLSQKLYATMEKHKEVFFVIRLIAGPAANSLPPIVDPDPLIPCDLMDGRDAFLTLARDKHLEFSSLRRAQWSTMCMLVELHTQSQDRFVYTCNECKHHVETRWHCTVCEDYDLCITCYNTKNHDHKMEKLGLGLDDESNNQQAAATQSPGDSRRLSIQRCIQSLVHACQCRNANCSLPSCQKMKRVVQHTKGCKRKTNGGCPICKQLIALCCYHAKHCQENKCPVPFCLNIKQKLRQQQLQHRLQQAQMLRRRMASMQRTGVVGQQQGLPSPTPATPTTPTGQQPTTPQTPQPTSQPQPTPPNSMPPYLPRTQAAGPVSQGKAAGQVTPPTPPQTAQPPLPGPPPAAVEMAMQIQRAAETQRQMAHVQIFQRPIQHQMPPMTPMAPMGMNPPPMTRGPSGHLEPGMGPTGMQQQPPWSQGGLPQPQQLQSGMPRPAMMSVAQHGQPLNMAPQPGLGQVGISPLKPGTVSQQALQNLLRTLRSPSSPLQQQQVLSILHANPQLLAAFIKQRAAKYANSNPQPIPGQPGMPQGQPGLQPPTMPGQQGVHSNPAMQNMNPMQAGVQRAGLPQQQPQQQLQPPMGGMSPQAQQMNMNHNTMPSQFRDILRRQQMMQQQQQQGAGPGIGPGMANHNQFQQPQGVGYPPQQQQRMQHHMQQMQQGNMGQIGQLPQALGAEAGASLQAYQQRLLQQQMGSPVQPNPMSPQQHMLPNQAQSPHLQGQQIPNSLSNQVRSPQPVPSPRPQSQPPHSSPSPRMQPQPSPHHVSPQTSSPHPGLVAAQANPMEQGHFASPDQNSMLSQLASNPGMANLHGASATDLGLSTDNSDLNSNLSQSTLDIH
CREB-binding protein/Histone acetyltransferase p300, sequence (Q92793 whole entry, looked up): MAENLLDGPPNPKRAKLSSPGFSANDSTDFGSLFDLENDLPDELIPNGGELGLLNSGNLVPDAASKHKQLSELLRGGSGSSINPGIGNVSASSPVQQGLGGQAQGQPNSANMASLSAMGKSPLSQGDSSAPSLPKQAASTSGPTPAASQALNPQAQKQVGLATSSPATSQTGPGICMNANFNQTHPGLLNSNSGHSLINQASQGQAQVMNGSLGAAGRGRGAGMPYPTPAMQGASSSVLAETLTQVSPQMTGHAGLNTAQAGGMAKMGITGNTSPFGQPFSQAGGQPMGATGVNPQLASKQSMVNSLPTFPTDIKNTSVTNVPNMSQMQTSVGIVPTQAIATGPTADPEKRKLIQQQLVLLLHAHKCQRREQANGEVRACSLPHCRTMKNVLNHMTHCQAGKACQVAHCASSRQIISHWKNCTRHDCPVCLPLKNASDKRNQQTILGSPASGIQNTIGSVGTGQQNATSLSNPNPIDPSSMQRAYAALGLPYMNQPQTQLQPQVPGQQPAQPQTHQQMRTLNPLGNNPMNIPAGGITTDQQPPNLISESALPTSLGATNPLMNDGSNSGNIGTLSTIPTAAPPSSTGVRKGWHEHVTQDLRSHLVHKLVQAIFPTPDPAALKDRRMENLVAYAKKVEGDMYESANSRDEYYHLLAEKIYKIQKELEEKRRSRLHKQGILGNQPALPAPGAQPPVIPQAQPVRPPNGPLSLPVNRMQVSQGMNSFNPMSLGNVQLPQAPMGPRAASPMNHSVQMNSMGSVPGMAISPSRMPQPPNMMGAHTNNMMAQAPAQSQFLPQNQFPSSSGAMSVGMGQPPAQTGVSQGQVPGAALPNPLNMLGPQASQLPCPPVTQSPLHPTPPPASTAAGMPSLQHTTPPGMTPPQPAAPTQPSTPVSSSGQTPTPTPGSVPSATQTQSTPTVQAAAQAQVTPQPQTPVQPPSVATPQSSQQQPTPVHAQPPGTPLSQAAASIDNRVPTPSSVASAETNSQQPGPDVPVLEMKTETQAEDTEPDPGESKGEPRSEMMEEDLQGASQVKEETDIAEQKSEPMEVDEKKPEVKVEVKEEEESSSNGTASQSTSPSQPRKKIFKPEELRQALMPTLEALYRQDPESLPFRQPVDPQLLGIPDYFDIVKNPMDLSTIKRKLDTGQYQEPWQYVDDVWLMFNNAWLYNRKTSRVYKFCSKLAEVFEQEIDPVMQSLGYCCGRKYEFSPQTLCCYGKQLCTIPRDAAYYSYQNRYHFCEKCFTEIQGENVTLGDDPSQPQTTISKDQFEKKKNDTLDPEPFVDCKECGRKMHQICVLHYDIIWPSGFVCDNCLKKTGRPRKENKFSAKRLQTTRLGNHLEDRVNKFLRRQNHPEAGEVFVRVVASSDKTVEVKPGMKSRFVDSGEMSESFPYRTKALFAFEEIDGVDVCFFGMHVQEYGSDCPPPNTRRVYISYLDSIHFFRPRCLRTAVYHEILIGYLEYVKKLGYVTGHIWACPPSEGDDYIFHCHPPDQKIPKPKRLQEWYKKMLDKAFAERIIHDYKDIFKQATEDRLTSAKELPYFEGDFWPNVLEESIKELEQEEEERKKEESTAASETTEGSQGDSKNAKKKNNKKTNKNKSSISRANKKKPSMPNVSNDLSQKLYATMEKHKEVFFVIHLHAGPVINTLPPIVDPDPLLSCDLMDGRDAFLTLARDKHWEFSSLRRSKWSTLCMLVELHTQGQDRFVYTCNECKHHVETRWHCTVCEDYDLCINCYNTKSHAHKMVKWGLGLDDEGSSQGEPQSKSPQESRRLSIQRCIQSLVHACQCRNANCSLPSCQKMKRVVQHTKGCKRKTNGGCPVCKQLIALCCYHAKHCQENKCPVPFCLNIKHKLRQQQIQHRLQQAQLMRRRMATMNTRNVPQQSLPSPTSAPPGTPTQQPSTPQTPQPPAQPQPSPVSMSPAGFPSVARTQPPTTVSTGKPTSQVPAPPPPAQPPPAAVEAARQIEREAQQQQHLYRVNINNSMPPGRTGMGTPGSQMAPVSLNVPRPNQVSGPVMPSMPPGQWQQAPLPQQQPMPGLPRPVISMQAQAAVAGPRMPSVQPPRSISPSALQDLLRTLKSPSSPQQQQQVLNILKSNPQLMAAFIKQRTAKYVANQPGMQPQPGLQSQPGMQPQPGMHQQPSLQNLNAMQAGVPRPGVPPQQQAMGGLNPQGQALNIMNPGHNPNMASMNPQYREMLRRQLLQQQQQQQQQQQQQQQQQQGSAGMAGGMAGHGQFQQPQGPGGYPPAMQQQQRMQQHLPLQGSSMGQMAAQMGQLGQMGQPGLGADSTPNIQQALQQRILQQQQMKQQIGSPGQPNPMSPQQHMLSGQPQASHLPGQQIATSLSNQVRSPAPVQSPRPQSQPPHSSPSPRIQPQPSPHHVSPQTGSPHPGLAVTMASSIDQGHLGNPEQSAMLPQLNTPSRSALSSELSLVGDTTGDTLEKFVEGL
Summary of the method: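 Cells received an 8-point half-log dilution series from 10 µM. They were then fixed in 10% formaldehyde (10 min, RT), permeabilised with 0.1% Triton X-100 and blocked with 1% BSA for 1 h. Primary antibodies were applied overnight at 4 °C, followed by Alexa488 anti-rabbit, Alexa555 anti-mouse and Hoechst 33342 for 1 h. Fifteen fields per well were imaged and average mean intensity taken. EC50 came from a sigmoidal fit.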

[20] = tested on: NCI-H128; assay: Antiproliferative activity against human NCI-H128 cells assessed as inhibition of cell viability incubated for 3 to 5 days by Celltiter-Glo luminescent assay; format: functional, cell-based
[21] = target: High affinity nerve growth factor receptor (Homo sapiens, UniProt P04629); assay: Inhibition of TrkA (unknown origin)
[22] = target: MAO-A (Homo sapiens, UniProt P21397); assay: Inhibition of MAO-A (unknown origin) at 10 uM by radioligand binding assay relative to control
[23] = tested on: COR-L47; assay: Antiproliferative activity against human COR-L47 cells assessed as inhibition of cell viability incubated for 3 to 5 days by Celltiter-Glo luminescent assay; format: functional, cell-based
[24] = tested on: NCI-H211; assay: Antiproliferative activity against human NCI-H211 cells assessed as inhibition of cell viability incubated for 3 to 5 days by Celltiter-Glo luminescent assay; format: functional, cell-based
[25] = tested on: HL-60; assay: Antiproliferative activity against human HL-60 cells assessed as inhibition of cell viability incubated for 3 to 5 days by Celltiter-Glo luminescent assay; format: functional, cell-based
[26] = tested on: U-2973; assay: Antiproliferative activity against human U-2973 cells assessed as inhibition of cell viability incubated for 3 to 5 days by Celltiter-Glo luminescent assay; format: functional, cell-based
[27] = Half life in CB17 SCID mouse xenografted with LuCaP-77 CR cell at 200 mg/kg, ip administered for 7 days; format: ADME, organism-based; conditions: in vivo, time 7 day
[28] = target: Mitogen-activated protein kinase 14 (Homo sapiens, UniProt Q16539); assay: Inhibition of p38alpha (unknown origin)
[29] = Tmax in CB17 SCID mouse xenografted with LuCaP-77 CR cell at 100 mg/kg, ip administered for 7 days; format: ADME, organism-based; conditions: in vivo, time 7 day
[30] = tested on: SKM-1; assay: Antiproliferative activity against human SKM-1 cells assessed as inhibition of cell viability incubated for 3 to 5 days by Celltiter-Glo luminescent assay; format: functional, cell-based
[31] = tested on: SK-MEL-24; assay: Antiproliferative activity against human SK-MEL-24 cells assessed as inhibition of cell viability incubated for 3 to 5 days by Celltiter-Glo luminescent assay; format: functional, cell-based
[32] = target: Ribosomal protein S6 kinase alpha-3 (Homo sapiens, UniProt P51812); assay: Inhibition of Rsk2 (unknown origin)
[33] = target: Glycogen synthase kinase-3 alpha (Homo sapiens, UniProt P49840); assay: Inhibition of Gsk3alpha (unknown origin)
[34] = tested on: MDA-MB-453; assay: Antiproliferative activity against human MDA-MB-453 cells assessed as inhibition of cell viability incubated for 3 to 5 days by Celltiter-Glo luminescent assay; format: functional, cell-based
[35] = tested on: HCC4006; assay: Antiproliferative activity against human HCC4006 cells assessed as inhibition of cell viability incubated for 3 to 5 days by Celltiter-Glo luminescent assay; format: functional, cell-based
[36] = tested on: LuCaP-77 CR cell; conditions: Homo sapiens, dose 100.0 mg/kg, time 7.0 day; remark: listed apart in the source
[37] = tested on: LuCaP-77 CR cell; conditions: Homo sapiens, dose 100.0 mg/kg, time 7.0 day; remark: listed apart in the source
[38] = tested on: NCI-H596; assay: Antiproliferative activity against human NCI-H596 cells assessed as inhibition of cell viability incubated for 3 to 5 days by Celltiter-Glo luminescent assay; format: functional, cell-based
[39] = Inhibition of CDK9/Cyclin K (unknown origin); set-up: species or system Homo sapiens
[40] = target: Tyrosine-protein kinase SYK (Homo sapiens, UniProt P43405); assay: Inhibition of Syk (unknown origin)
[41] = Cmax in CB17 SCID mouse xenografted with LuCaP-77 CR cell at 100 mg/kg, ip administered for 7 days; format: ADME, organism-based; conditions: in vivo, time 7 day

With CNC(=O)Nc1ccc2c(c1)CC[C@@]21OC(=O)N(CC(=O)N(Cc2ccc(F)cc2)[C@@H](C)C(F)(F)F)C1=O [A-485] the IC50 [1] was > 10 µM, the inhibition [2] was “Active” and the IC50 [3] was > 10 µM. The EC50 [4] was 3.51 µM, the EC50 [5] was 4.03 µM and the EC50 [6] was > 10 µM. The IC50 [7] was > 10 µM, the IC50 [8] was > 10 µM and the EC50 [9] was 1.91 µM. For the same molecule, the inhibition at 10 µM [10] was -9%, the IC50 [11] was > 10 µM and the EC50 [12] was 2.69 µM. The EC50 [13] was > 10 µM, the IC50 [14] was > 10 µM and the Tmax [15] was 6 h. For the same molecule, the IC50 [16] was > 10 µM, the EC50 [17] was > 10 µM and the IC50 [18] was > 10 µM. For the same molecule, the INH [19] was > 10 µM, the EC50 [20] was > 10 µM and the IC50 [21] was > 10 µM. The inhibition at 10 µM [22] was 28%, the EC50 [23] was > 10 µM and the EC50 [24] was 1.5 µM. For the same molecule, the EC50 [25] was > 10 µM, the EC50 [26] was 0.66 µM and the half-life [27] was 3 h. For the same molecule, the IC50 [28] was > 10 µM, the Tmax [29] was 3 h and the EC50 [30] was 1.34 µM. The EC50 [31] was > 10 µM, the IC50 [32] was > 10 µM and the IC50 [33] was > 10 µM. The EC50 [34] was 1.87 µM, the EC50 [35] was 4.64 µM and the inhibition [36] was “Active”. The inhibition [37] was “Active”, the EC50 [38] was > 10 µM and the IC50 [39] was > 10 µM. The IC50 [40] was > 10 µM and the Cmax [41] was 75.5 µg/mL.
